The values below come from publication PMC10558795 (Redox Biology, 2023).

Bounds are passed on as bounds.

Data set [1] concerns human NRF2 target genes in KYSE70 cells. Kind of data set: RNAseq of KYSE70 cells. The class given is cell-based. Conditions: PYR 10 μM for 72 h, MIT 20 nM for 72 h. The method, boiled down:
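Total RNA from treated and control cells made into Illumina libraries and sequenced (150 bp). Reads aligned to hg38 with RefSeq annotation and counted per gene; DEGs called by fold-change cut-off and corrected p-values. Gene set enrichment analysis performed; overall NRF2 target-gene mRNA level calculated on natural log scale.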

The subject of data set [2] is NRF2 activity (NQO1-YFP signal, CDDO-activated). Kind of data set: High-throughput screen and dose response: NRF2 activity. The conditions noted are these: Homo sapiens, NCI-H1299, read-out: NRF2 inhibition (IC50, μM). The class given is cell-based, human. The method, boiled down:
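NQO1-YFP H1299 reporter cells (YFP in NQO1 intron 1, constitutive mCherry) were seeded 1000/well in 384-well plates and cultured overnight. Primary screen: 1 μM compound in 0.1% DMSO, one well each, with CDDO 200 nM and 0.1% DMSO controls. Retests used 10-point serial dilutions from 10 µM in triplicate, with brusatol control. Imaged at 0, 24, 48, 64 h (YFP = NRF2 activity, mCherry = viability); IC₅₀ by curve fit.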

The subject of the next data set is KYSE180 cells. The experiment in a line: High-content cytotoxicity screen. The data set is classed as cell-based, human. The conditions noted are these: Homo sapiens, KYSE-180, 72 h, read-out: Cell proliferation (IC50, μM). In short, it runs like this: (§1)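 Cells were seeded at 1200/well in 384-well plates and cultured overnight. Test compound was added at […] serial dilution from 10 µM, in triplicate, for 3 days. Controls were 0.1% DMSO (negative), 30 µM benzethonium chloride and 0.1% Triton X-100 added just before staining (positive). Cells were stained with 0.5 µg/ml Hoechst and 100 nM YOYO1, four 4× images per well. Normalized total-cell and dead-cell percentages were fitted for IC₅₀.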

The nature of data set [3]: Pharmacokinetics of PYR in mice, i.p. The class given is in vivo. The conditions noted are these: 30 mg/kg/day; extrapolated from literature Cmax.
For data set [4], the system named is NRF2 expression in NRF2^WT-KYSE450 cells. Kind of data set: NRF2 expression in KYSE450 cells. The class given is cell-based, human. In short, it runs like this: (§2)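 Nuclear and cytosolic fractions prepared with an extraction kit, or whole-cell lysates in RIPA buffer. Proteins separated by SDS-PAGE, transferred to nitrocellulose, blocked and probed with primary antibody overnight at 4 °C. Chemiluminescence detected on film and quantified by densitometry; band data as mean ± SD, Student's t-test.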

The subject of a further data set is STAT3. The experiment in a line: pSTAT3 and STAT3 expression in KYSE70 cells. The data set is classed as cell-based, human. Conditions: up to 10 μM. In short, it runs like this: as §2
For the next data set, the system named is global translation. The experiment in a line: Protein synthesis assay. The data set is classed as cell-based, human. Conditions: KYSE70; PYR 10 μM, MIT 20 nM; CHX positive control. The method, boiled down: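 KYSE70 cells (37 °C, 5% CO₂) seeded at 2000 cells/well in 96-well plates; exposed to test compound or cycloheximide (positive control) in triplicate. Global translation measured with a commercial protein synthesis assay kit per manufacturer's protocol; cells imaged on a high-content imager.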

In the next data set the target is DHFR (Homo sapiens, UniProt P00374). The experiment in a line: DHFR activity assay kit. The data set is classed as biochemical. Conditions: KYSE70 cells. The method, boiled down: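 Kit-based DHFR enzymatic assay followed by the decrease in A340nm over time; methotrexate 1 μM as reference DHFR inhibitor.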
Chain of DHFR (P00374 whole entry): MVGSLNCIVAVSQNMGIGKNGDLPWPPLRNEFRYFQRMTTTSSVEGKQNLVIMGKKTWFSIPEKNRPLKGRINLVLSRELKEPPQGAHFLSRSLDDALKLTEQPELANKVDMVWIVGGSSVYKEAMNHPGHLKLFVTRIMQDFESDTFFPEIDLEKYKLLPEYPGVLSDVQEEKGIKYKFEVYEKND
A further data set has as its system KYSE70 cells. The experiment in a line: High-content cytotoxicity screen. The data set is classed as cell-based, human. The conditions noted are these: Homo sapiens, KYSE-70, 72 h, read-out: Cell proliferation (IC50, μM). In short, it runs like this: as §1

As for `CCc1nc(N)nc(N)c1-c1ccc(Cl)cc1` [PYR, Pyrimethamine], the “Overall mRNA expression level of human NRF2 target genes” value in data set [1] was “significantly reduced”. Besides, the IC50 in [2] is 0.23 µM; in the data set on KYSE180 cells, above 10 µM; in the data set on KYSE70 cells it was above 10 µM. In data set [3], the “Concentration expected in mouse tissues” value is around 10 µM. The NRF2 expression result in data set [4] is listed as “upregulated NRF2 expression”. In addition, the “pSTAT3 and STAT3 expression” value in the data set with STAT3 is listed as “did not significantly inhibit”. Further, in the data set with global translation, the Global translation entry is recorded as “Neither PYR (10 μM) nor MIT (20 nM) inhibited global translation”. For the same molecule, the “Concentration from which DHFR activity is significantly inhibited” value on DHFR was at least 5 µM.
